Where “and” joins values, the source holds several entries; their conditions need not be identical. Equal values may be shown once. Read-outs that look alike come from different tables or passages of the source.
What was measured:
jack bean urease = jack bean urease (Canavalia ensiformis, UniProt P07374); experiment: Urease inhibition assay; type: biochemical; conditions: for IC50: 3 experiments
[1] = molecular target: Bacillus Pasteurii urease (Sporosarcina pasteurii, UniProt P41020); experiment: Urease inhibition assay; type: biochemical; conditions: 3 experiments
Bacillus Pasteurii urease, sequence (P41020 whole entry): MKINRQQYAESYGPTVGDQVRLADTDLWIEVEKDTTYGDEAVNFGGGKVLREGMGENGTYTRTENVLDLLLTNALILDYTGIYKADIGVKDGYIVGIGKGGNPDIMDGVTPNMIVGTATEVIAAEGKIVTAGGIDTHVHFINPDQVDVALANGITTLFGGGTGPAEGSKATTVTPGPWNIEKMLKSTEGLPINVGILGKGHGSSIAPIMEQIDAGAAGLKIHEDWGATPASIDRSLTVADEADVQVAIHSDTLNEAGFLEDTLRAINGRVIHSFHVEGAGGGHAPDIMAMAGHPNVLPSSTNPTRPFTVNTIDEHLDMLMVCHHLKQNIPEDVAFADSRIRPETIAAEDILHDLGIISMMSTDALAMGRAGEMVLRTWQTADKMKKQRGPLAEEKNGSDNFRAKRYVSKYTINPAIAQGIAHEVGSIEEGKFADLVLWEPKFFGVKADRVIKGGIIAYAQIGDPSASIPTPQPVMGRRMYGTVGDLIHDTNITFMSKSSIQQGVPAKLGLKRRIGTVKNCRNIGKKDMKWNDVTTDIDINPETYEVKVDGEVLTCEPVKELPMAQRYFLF
Bacillus Pasteurii urease, sequence (P41021 whole entry partner): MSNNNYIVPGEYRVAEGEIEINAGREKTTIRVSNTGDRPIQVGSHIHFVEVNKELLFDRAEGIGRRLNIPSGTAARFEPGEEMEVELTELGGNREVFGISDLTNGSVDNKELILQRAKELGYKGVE
Bacillus Pasteurii urease, sequence (P41022 whole entry partner): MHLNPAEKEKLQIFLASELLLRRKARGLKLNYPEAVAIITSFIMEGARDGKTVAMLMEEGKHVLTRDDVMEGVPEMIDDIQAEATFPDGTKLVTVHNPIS

ABTS method = conditions: for IC50: read-out: ABTS scavenging IC50
α-Glucosidase = α-Glucosidase (Saccharomyces cerevisiae, UniProt P53341); experiment: α-Glucosidase inhibition assay; type: biochemical
α-Glucosidase, sequence (P53341 whole entry): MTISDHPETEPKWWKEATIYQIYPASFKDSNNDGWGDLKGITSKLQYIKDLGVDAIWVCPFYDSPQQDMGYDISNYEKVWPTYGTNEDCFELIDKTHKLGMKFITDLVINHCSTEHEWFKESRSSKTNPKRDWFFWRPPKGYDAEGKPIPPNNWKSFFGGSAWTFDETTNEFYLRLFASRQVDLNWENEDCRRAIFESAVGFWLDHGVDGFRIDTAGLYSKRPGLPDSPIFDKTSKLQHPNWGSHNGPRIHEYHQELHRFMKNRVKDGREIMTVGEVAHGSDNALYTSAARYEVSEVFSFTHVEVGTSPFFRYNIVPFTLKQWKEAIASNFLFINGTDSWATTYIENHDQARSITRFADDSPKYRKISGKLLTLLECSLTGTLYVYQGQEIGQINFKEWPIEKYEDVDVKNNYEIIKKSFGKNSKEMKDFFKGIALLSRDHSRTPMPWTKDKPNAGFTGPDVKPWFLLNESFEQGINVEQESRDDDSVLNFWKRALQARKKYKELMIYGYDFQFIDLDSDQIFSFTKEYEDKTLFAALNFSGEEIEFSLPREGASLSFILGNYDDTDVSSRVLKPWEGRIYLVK
How it was run: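 Test compound (200–800 μg/mL) pre-incubated 5 min at 37 °C with 2 % w/v starch (sucrose) solution in 0.2 M Tris buffer, pH 8.0. 5 mM p-nitrophenyl-α-D-glucopyranoside added intermittently, then α-glucosidase (1 U/mL), 40 min at 35 °C. Stopped with […]; absorbance read at 405 nm. % inhibition = (control − sample)/control × 100; samples above 50 % taken to IC50.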

[2] = DPPH free radical scavenging activity; conditions: for IC50: read-out: DPPH scavenging IC50
[3] = Superoxide anion scavenging assay; conditions: for IC50: read-out: superoxide anion scavenging IC50
[4] = Enzyme (SEM ±) J.B Urease, IC50, mean ± SEM
[5] = Enzyme (SEM ±) B.P Urease, IC50, mean ± SEM

jack bean urease, sequence (P07374 whole entry, looked up): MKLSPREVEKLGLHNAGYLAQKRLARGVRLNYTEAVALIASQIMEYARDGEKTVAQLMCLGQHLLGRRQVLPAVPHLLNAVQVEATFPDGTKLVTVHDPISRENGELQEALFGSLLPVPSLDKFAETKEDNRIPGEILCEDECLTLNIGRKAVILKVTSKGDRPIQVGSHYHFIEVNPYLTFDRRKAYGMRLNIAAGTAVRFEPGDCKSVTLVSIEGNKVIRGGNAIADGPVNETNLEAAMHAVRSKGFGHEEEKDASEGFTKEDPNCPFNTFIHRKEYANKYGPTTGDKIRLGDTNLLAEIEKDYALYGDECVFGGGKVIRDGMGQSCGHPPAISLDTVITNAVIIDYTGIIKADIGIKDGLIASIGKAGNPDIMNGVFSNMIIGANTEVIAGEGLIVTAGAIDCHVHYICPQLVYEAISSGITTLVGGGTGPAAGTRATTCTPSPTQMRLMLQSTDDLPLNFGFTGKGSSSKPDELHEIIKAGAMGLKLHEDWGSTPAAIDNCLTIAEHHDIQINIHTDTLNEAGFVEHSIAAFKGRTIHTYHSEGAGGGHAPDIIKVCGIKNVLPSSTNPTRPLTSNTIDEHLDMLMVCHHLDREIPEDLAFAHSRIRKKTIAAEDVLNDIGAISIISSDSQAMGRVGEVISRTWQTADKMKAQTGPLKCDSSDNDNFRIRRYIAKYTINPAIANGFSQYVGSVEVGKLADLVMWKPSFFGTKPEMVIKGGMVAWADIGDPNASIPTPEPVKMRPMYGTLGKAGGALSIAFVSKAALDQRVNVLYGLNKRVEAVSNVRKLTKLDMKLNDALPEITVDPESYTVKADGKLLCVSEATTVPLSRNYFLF

| SMILES | ABTS % Scavenging (ABTS method; 10 μM) | ABTS % Scavenging (ABTS method; 20 μM) | ABTS % Scavenging (ABTS method; 30 μM) | ABTS % Scavenging (ABTS method; 40 μM) | ABTS % Scavenging (ABTS method; 50 μM) | IC50 (ABTS method) | Type of Inhibition (α-glucosidase and α-amylase) (α-Glucosidase) | DPPH % Scavenging ([2]; 25 μM) | DPPH % Scavenging ([2]; 50 μM) | DPPH % Scavenging ([2]; 75 μM) | DPPH % Scavenging ([2]; 100 μM) | IC50 [2] | superoxide anion % scavenging ([3]; 25 μM) | superoxide anion % scavenging ([3]; 50 μM) | superoxide anion % scavenging ([3]; 75 μM) | superoxide anion % scavenging ([3]; 100 μM) | IC50 [3] | Types of inhibition (urease) (jack bean urease) | IC50 (jack bean urease; [4]) | IC50 [1, 5] | also measured |
| --- | --- | --- | --- | --- | --- | --- | --- | --- | --- | --- | --- | --- | --- | --- | --- | --- | --- | --- | --- | --- | --- |
| NC(N)=S [Thiourea, reference compound] | – | – | – | – | – | – | – | – | – | – | – | – | – | – | – | – | – | – | – | – | IC50 (jack bean urease; read-out: Enzyme (SEM ±) J.B Urease, IC50, mean ± SEM): 10.12 ± 0.08 µM; IC50 ([1]; read-out: Enzyme (SEM ±) B.P Urease, IC50, mean ± SEM): 14.08 ± 0.05 µM |
| Cc1c(C)c2c(c(C)c1O)CCC(C)(C(=O)O)O2 (stereo not shown) [Trolox, reference compound] | 36.08 ± 0.1% and 26.05 ± 0.03% and 35.01 ± 0.3% and 18.08 ± 0.1% | 58.02 ± 0.62% and 55.02 ± 0.12% and 65.2 ± 0.1% and 40.02 ± 0.62% | 67.03 ± 0.02% and 70.03 ± 0.01% and 77.31 ± 0.07% and 55.03 ± 0.02% | 85.01 ± 0.06% and 82.01 ± 0.05% and 89.01 ± 0.5% and 84.01 ± 0.06% | 105.02 ± 0.02% and 109.2 ± 0.22% and 105.12 ± 0.21% and 93.02 ± 0.02% | 16.4 µM and 19.4 µM and 17.5 µM and 20.3 µM | – | – | – | – | – | – | – | – | – | – | – | – | – | – | – |
| C=CCN(c1nccs1)S(=O)(=O)c1ccc(Cl)cc1 [Compound 30, N-Allyl-4-chloro-N-(thiazol-2-yl)benzenesulfonamide] | 23.11 ± 0.02% | 40.3 ± 0.53% | 46.01 ± 0.19% | 59.5 ± 0.20% | 87.11 ± 0.15% | 37.6 ± 0.01 µM | Non-competitive | 38.5 ± 0.19% | 46.1 ± 0.11% | 77.2 ± 0.13% | 81.2 ± 0.15% | 52.3 ± 0.21 µM | 29 ± 0.34% | 63 ± 0.01% | 79 ± 0.11% | 87 ± 0.21% | 43 ± 0.09 µM | Non-competitive | 28.1 ± 0.35 µM | 32.3 ± 0.37 µM | – |
| O=S(=O)(c1ccc(Br)cc1)N(Cc1ccccc1)c1nccs1 [Compound 21, N-benzyl-4-bromo-N-(thiazol-2-yl)benzenesulfonamide] | 15.1 ± 0.05% | 30.5 ± 0.04% | 46.03 ± 0.11% | 72.05 ± 0.15% | 90.03 ± 0.51% | ~33 µM and 33 µM | Competitive | 35.1 ± 0.05% | 63.5 ± 0.11% | 90.5 ± 0.16% | 99.1 ± 0.32% | ~45.2 µM and 45.2 µM | 33 ± 0.3% | 57 ± 0.13% | 82 ± 0.01% | 86 ± 0.11% | 45 ± 0.03 µM | Non-competitive | 23.06 ± 0.11 µM | 27 ± 0.48 µM | – |
| O=[N+]([O-])c1ccc(S(=O)(=O)N(Cc2ccccc2)c2nccs2)cc1 [Compound 25, N-benzyl-4-nitro-N-(thiazol-2-yl)benzenesulfonamide] | 09.01 ± 0.09% | 28.05 ± 0.04% | 43.09 ± 0.01% | 70.02 ± 0.03% | 81.03 ± 0.91% | 29.01 ± 0.14 µM | Non-competitive | 35.2 ± 0.2% | 57.8 ± 0.11% | 71.6 ± 0.03% | 85.1 ± 0.41% | 47.1 ± 0.08 µM | – | – | – | – | – | Non-competitive | 48.1 ± 1.19 µM | 53.32 ± 0.21 µM | inhibition against both enzymes (J.B. and B.P urease), in words (jack bean urease): weak inhibition |
| O=C1O[C@H]([C@@H](O)CO)C(O)=C1O [Ascorbic acid, reference compound] | – | – | – | – | – | – | – | – | 70.3 ± 0.01% and 68.2 ± 0.17% and 58.1 ± 0.05% and 69.3 ± 0.41% | 85.3 ± 0.01% and 88.1 ± 0.02% and 79.1 ± 0.12% and 95.3 ± 0.01% | 97.2 ± 0.2% and 94.2 ± 0.5% and 84.2 ± 0.18% and 105.2 ± 0.2% | 30.4 µM and 42.2 µM and 45.1 µM and 35 µM | 39 ± 0.09% and 49 ± 0.05% and 35 ± 0.33% and 25 ± 0.03% | 55 ± 0.05% and 53 ± 0.03% and 57 ± 0.13% and 60 ± 0.07% | 77 ± 0.12% and 75 ± 0.15% and 86 ± 0.53% and 67 ± 0.11% | 90 ± 0.02% and 93 ± 0.01% and 99 ± 0.11% and 82 ± 0.01% | 33.4 µM and 35.4 µM and 39.1 µM and 38 µM | – | – | – | – |

— publication PMC11327602 (Heliyon, 2024)
